In ChEMBL document CHEMBL4706754, “Trisubstituted Pyrrolinones as Small-Molecule Inhibitors Disrupting the Protein-RNA Interaction of LIN28 and Let-7” (ACS Med Chem Lett, 2021):
Active and inactive are the calls of the source. The rule behind the calls is not given here.

Tests used:
[1] = Inhibition of human His-tagged LIN28A (16 to 187 residues) interaction with FAM-labelled preE-let-7f-1 miRNA (unknown origin) pretreated with protein for 30 mins followed by miRNA addition and measured after 15 mins by fluorescence polarization assay
In short: (§1)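 LIN28A (residues 16–187) purified by nickel affinity chromatography; tested both His-tagged and with tag removed by TEV protease. Protein titrated into FAM-labeled preE-let-7f-1, FP read alongside total fluorescence. Unlabeled preE-let-7f-1 as positive control. Dose–response over eight concentrations, top 60 μM or 30 μM, in quadruplicate; some IC50s extrapolated from the observed curves.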

[2] = Inhibition of human His-tagged LIN28A(16 to 187 residues) interaction with mouse preE-let-7f-Cy3 miRNA at 2.5 to 75 uM pretreated with protein for 2 hrs followed by incubation with miRNA and measured after 15 mins by EMSA method relative to control; conditions: dose 2.5-75 µM, time 135.0 min
[3] = Stabilization of interaction of GST-fused C-terminal region of PMA2 YDI (unknown origin)/eGFP-fused tobacco 14-3-3 expressed in Escherichia coli incubated for 2 hrs by fluorescence based analysis relative to PPI-1
[4] = Inhibition of human His-tagged LIN28A (16 to 187 residues) interaction with mouse preE-let-7f-Cy3 miRNA pretreated with protein for 2 hrs followed by incubation with miRNA and measured after 15 mins by EMSA method; conditions: time 135.0 min
[5] = target: T1, Protein lin-28 homolog A (Homo sapiens) (UniProt Q9H9Z2); assay: Inhibition of LIN28A cold shock domain (16 to 126 residues) (unknown origin) assessed as increase in thermal stability measured after 45 mins by differential scanning fluorimetry; conditions: dose 0.78-100 µM
T1 sequence (whole entry): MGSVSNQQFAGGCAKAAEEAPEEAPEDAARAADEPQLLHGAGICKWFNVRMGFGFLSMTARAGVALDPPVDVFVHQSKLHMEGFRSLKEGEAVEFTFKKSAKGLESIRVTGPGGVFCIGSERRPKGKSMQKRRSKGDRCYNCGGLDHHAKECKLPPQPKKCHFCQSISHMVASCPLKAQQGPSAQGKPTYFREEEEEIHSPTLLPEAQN

JAR [6] = assay: Inhibition of LIN28/let-7 miRNA interaction in human JAR cells assessed as increase in cellular let-7a mature miRNA level at 5 to 20 uM measured after 24 hrs by RT-qPCR analysis; type: cell-based; conditions: dose 5-20 µM
JAR [7] = assay: Inhibition of LIN28/let-7 miRNA interaction in human JAR cells assessed as increase in cellular let-7g mature miRNA level at 5 to 20 uM measured after 24 hrs by RT-qPCR analysis; type: cell-based; conditions: dose 5-20 µM
[8] = Inhibition of LIN28 (unknown origin) expressed in Escherichia coli BL21 (DE3) Rosetta interaction with FAM-labelled preE-let-7 miRNA (unknown origin) by fluorescence polarization assay; set-up: species or system Homo sapiens; in short: as §1
[9] = Stabilization of interaction of GST-fused C-terminal region of PMA2 YDI (unknown origin)/eGFP-fused tobacco 14-3-3 expressed in Escherichia coli incubated for 2 hrs by fluorescence based analysis

## COc1ccc(C(=O)C2=C(O)C(=O)N(c3ccc(O)c(C(=O)O)c3)C2c2ccc(C(=O)O)cc2)cc1 (configuration not stated)
[1]
  IC50: 30 µM

## O=C(O)c1cccc(N2C(=O)C(O)=C(C(=O)c3ccc(Br)cc3)C2c2ccc(-c3nccs3)cc2)c1 (configuration not stated)
[2]
  inhibition: inactive

## O=C(O)c1ccc(C2C(C(=O)c3ccccc3)=C(O)C(=O)N2c2ccc(O)c(C(=O)O)c2)cc1 (configuration not stated)
[3]
  Activity: < 30%

## O=C(C1=C(O)C(=O)N(c2ccc(O)c(C(=O)O)c2)C1c1ccc(-c2nccs2)cc1)c1ccc(Br)cc1 (configuration not stated)
[4]
  inhibition: Dose-dependent effect
[5]
  Activity: Dose-dependent effect
JAR [6]
  inhibition: Active
JAR [7]
  inhibition: Active
[3]
  Activity: < 30%

## CCOc1cccc2c1N[C@@H](c1ccc(C(=O)O)cc1)[C@H]1CC=C[C@@H]21
[8]
  IC50: 7 µM

## O=C(C1=C(O)C(=O)N(c2ccc(O)c(C(=O)O)c2)C1c1ccc([N+](=O)[O-])cc1)c1ccccc1 (configuration not stated)
[9]
  EC50: 100 µM

## O=C(O)c1cccc(N2C(=O)C(O)=C(C(=O)c3ccccc3)C2c2ccc(-c3nccs3)cc2)c1 (configuration not stated)
[1]
  IC50: 30 µM

## O=C(O)c1ccc(C2C(C(=O)c3ccc(Br)cc3)=C(O)C(=O)N2c2ccc(O)c(C(=O)O)c2)cc1 (configuration not stated)
[1]
  IC50: 30 µM
